The source of these data is PMC11302324 (RSC Advances, 2024).

Series [1] relates to prostate carcinoma (PC-3). In words: In vitro cytotoxicity, MTT assay. The class given is cell-based. The settings on record: Homo sapiens, read-out: In vitro cytotoxicity IC50 PC-3. In short, it runs like this:
(§1)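 Cells seeded at 1×10^5 cells per ml and grown 24 h at 37 °C to a monolayer, then washed twice. Two-fold dilutions of test compound in RPMI with 2% serum; medium-only control wells; doxorubicin positive control. Morphology checked, then MTT stock (5 mg ml⁻¹ in PBS) added and incubated 1-5 h (37 °C, 5% CO₂). Formazan dissolved in DMSO; OD 560 nm minus 620 nm; mean of three determinations; one-way ANOVA.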
Background: Tetrazolium dyes change colour on reduction, which living cells bring about.

Series [2] has as its system hepatocellular carcinoma (HepG-2). In words: In vitro cytotoxicity, MTT assay. The format is cell-based. The conditions noted are these: Homo sapiens, HepG2, read-out: In vitro cytotoxicity IC50 HePG2. The method in brief:
as §1

For series [3], the system named is colorectal carcinoma (HCT-116). In words: In vitro cytotoxicity, MTT assay. The conditions noted are these: Homo sapiens, HCT-116, read-out: In vitro cytotoxicity IC50 HCT-116. The class given is cell-based. In short, it runs like this:
as §1

Another series addresses CK2 kinase (Homo sapiens, UniProt P68400). In words: CK2 kinase enzyme inhibitory assay. The format is biochemical.
In series [4] the test system is HepG-2, PC-3, and HCT-116 cell lines. The series is described as follows: In vitro cytotoxicity, MTT assay, stated for the three cell lines together. The format is cell-based, human. In short, it runs like this:
as §1

Sequence of CK2 kinase (P68400 whole entry): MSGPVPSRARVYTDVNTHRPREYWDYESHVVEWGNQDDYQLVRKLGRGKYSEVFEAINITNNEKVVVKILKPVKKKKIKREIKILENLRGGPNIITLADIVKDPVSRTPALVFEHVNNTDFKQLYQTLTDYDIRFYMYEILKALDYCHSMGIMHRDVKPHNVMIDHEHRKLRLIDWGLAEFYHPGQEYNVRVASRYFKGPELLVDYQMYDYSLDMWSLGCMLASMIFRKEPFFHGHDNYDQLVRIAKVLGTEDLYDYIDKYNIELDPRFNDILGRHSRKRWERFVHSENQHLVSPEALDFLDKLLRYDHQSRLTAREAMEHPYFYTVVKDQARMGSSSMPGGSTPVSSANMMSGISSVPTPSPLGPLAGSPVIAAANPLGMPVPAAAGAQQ

Broadly, the IC50 is the concentration at which inhibition is half-maximal. Regarding `COC(=O)[C@H](CC(C)C)NC(=O)COc1ccc2c(C)cc(=O)oc2c1` [Compound 5b, (S)-Methyl-4-methyl-2-{2-[(4-methyl-2-oxo-2H-chromen-7-yl)oxy]acetamido}pentanoate], the IC50 in series [1] was 59.7 ± 4.2 µM; in series [2], 42.16 ± 0.3 µM; in series [3], 35.1 ± 2.8 µM; at CK2 kinase it was 0.117 ± 0.005 µM.
As to `COC(=O)[C@@H](NC(=O)COc1ccc2c(C)cc(=O)oc2c1)c1ccccc1` [Compound 5c, (S)-Methyl 2-{2-[(4-methyl-2-oxo-2H-chromen-7-yl)oxy]acetamido}-2-phenylacetate], the values for the IC50 in series [1], in series [2] and in series [3] were 174 ± 1.8 µM, 154 ± 2.1 µM and 124 ± 4.4 µM, respectively.
As to `Cc1cc(=O)oc2cc(OCC(=O)NCC(=O)NN)ccc12` [Compound 6, N-(2-Hydrazinyl-2-oxoethyl)-2-[(4-methyl-2-oxo-2H-chromen-7-yl)oxy]acetamide], the IC50 in series [1] is 168 ± 4.3 µM; in series [2] it was 168 ± 4.4 µM; in series [3], 171 ± 4.2 µM.
In the case of `COC(=O)CNC(=O)CNC(=O)COc1ccc2c(C)cc(=O)oc2c1` [Compound 7a, Methyl 2-{2-[2-[(4-methyl-2-oxo-2H-chromen-7-yl)oxy]acetamido]acetamido}acetate], the figures for the half-inhibitory concentration (IC50) in series [1], in series [2] and in series [3] were 172.3 ± 1.4 µM, 174 ± 3.4 µM and 137 ± 2.4 µM, respectively.
Consider `COC(=O)[C@@H](NC(=O)CNC(=O)COc1ccc2c(C)cc(=O)oc2c1)c1ccccc1` [Compound 7c, (S)-Methyl2-{2-{2-[(4-methyl-2-oxo-2H-chromen-7-yl)oxy]acetamido}acetamido}-2-phenylacetate], for which the IC50 in series [1] is 16.1 ± 4.6 µM; in series [2], 34.1 ± 4.2 µM; in series [3], 16 ± 4.1 µM; against CK2 kinase, 0.461 ± 0.02 µM. Also, at CK2 kinase (compared with 5b), the “activity against CK2 kinase (in words)” value is recorded as “less active”.
Take `COC(=O)[C@@H](CC(C)C)NC(=O)CNC(=O)CNC(=O)COc1ccc2c(C)cc(=O)oc2c1` [Compound 9b, (R)-Methyl4-methyl-2-{2-{2-{2-[(4-methyl-2-oxo-2H-chromen-7-yl)oxy]acetamido}acetamido}acetamido}pentanoate]: the IC50 was 85.5 ± 0.4 µM in series [1], 298.8 ± 0.3 µM in series [2] and 169.1 ± 0.3 µM in series [3]. For the same molecule, the “cytotoxicity towards three cell lines (in words)” value in series [4] is listed as “relatively weak cytotoxicity”.
On to `COc1cccc2c1C(=O)c1c(O)c3c(c(O)c1C2=O)C[C@@](O)(C(=O)CO)C[C@@H]3O[C@H]1C[C@H](N)[C@H](O)[C@H](C)O1` [Doxorubicin, reference compound], for which the results for the half-maximal inhibitory concentration (IC50) in series [1], in series [2] and in series [3] were 57.3 ± 0.6 µM, 108 ± 0.6 µM and 61.01 ± 0.3 µM, respectively.
